According to ChEMBL document CHEMBL1135562, “Cyclic acid anhydrides as a new class of potent, selective and non-peptidic inhibitors of geranylgeranyl transferase” (Bioorg Med Chem Lett, 2002):
pIC50: −log10 of the molar value.

Legend:
[1] = molecular target: T1, Protein farnesyltransferase (Homo sapiens, UniProt P49354+P49356); assay: In vitro inhibition of farnesyl-protein transferase; format: protein-complex assay
Outline: (§1)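 Recombinant human FPTase; substrate recombinant human wild-type H-Ras with [1-(n)-3H]farnesylpyrophosphate (555 GBq/mmol). Enzyme activity is the [3H]farnesyl transferred to Ras, measured by filter binding. IC50 is the concentration giving 50% inhibition of specific activity, fitted by non-linear regression to a dose–response curve.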

[2] = molecular target: T2, Geranylgeranyl transferase type I (Homo sapiens, UniProt P49354+P53609); assay: In vitro inhibition of geranylgeranyl-protein transferase type-I; format: protein-complex assay
Outline: (§2)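 Recombinant human GGPTase-I; substrate recombinant human H-Ras CVLL with [1-(n)-3H]geranylgeranylpyrophosphate (615 GBq/mmol). Activity is the [3H]geranylgeranyl transferred to Ras, measured by filter binding. IC50 is the concentration inhibiting specific activity by 50%, derived by non-linear regression fit to a dose–response curve.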

[3] = molecular target: T1, Protein farnesyltransferase; assay: In vitro inhibition of Farnesyltransferase; format: protein-complex assay; outline: as §1
[4] = molecular target: T2, Geranylgeranyl transferase type I; assay: In vitro inhibition of Geranylgeranyl transferase type I; format: protein-complex assay; outline: as §2
[5] = In vitro inhibition of geranylgeranyl-protein transferase type-II; parameters: species or system Homo sapiens
[6] = molecular target: T3, Protein farnesyl/geranylgeranyl transferase (Homo sapiens) (UniProt P49354+P49356+P53609); assay: Ratio of human Farnesyltransferase to human Geranylgeranyl transferase type I activity as IC50; 900:500; format: protein-complex assay
[7] = molecular target: T3, Protein farnesyl/geranylgeranyl transferase (Homo sapiens); assay: Ratio of human Farnesyltransferase to human Geranylgeranyl transferase type I activity as IC50; 166:252; format: protein-complex assay

| Compound | pIC50 [1] | pIC50 [2] | further results |
| --- | --- | --- | --- |
| CC(C)=CCC/C(C)=C/C=C1\CCC(C(=O)O)C(C(=O)O)C1 (configuration not stated) | < 3.00 | 3.38 | – |
| CC(C)=CCC/C(C)=C/CCC1=CCC2C(=O)OC(=O)C2C1 (configuration not stated) [listing 1 of 2 here] | – | – | pIC50 [3]: 5.05; pIC50 [4]: 3.30 |
| COC(=O)C1CC=C(CCCC(C)CCCC(C)CCCC(C)C)CC1C(=O)OC (configuration not stated) | – | < 3.00 | – |
| CCCCCCCCCCCCCC/C(C(=O)O)=C(\C)C(=O)O [CHAETOMELLIC ACID A] | – | 4.04 | pIC50 [5]: 4.47 |
| CC(C)=CCCC1=CCC(C(=O)O)C(C(=O)O)C1 (configuration not stated) | < 3.00 | 3.05 | – |
| CCCCCCCCCCCC(=O)OC(=O)CCCCCCCCCCC [DODECANOIC ANHYDRIDE] | 3.07 | 3.64 | – |
| COC(=O)C1CC=C(CCC=C(C)C)CC1C(=O)OC (configuration not stated) | – | – | Ratio [6]: 1.8 |
| C=C1CC(=O)OC1=O [ITACONIC ANHYDRIDE] | < 3.00 | < 3.00 | – |
| CC(C)=CCCC1=CCC2C(=O)OC(=O)C2C1 (configuration not stated) | 3.35 | 4.40 | – |
| CCCCCCCCC/C=C/CC1CC(=O)OC1=O (configuration not stated) | < 3.00 | 3.40 | – |
| CC(C)=CCC/C(C)=C/CCC1=CCC2C(=O)OC(=O)C2C1 (configuration not stated) [listing 2 of 2 here] | 3.72 | 3.87 | – |
| CC(C)CCCC(C)CCCC(C)CCCC1=CCC(C(=O)O)C(C(=O)O)C1 (configuration not stated) | < 3.00 | < 3.00 | – |
| CCCCCCCCC/C=C/CC(CC(=O)O)C(=O)O (configuration not stated) | 3.40 | < 3.00 | – |
| CCCCCCCCCCCCC(C(=O)O)C(C(=O)O)C(=O)O (configuration not stated) | – | – | Ratio [7]: 0.66 |
| CC(C)CCCC(C)CCCC(C)CCCC1=CCC2C(=O)OC(=O)C2C1 (configuration not stated) | < 3.00 | 4.68 | – |
